Data as given in ChEMBL document CHEMBL1141112, “Synthesis and antiinflammatory activity of coumarin derivatives” (J Med Chem, 2005).
pIC50: −log10 of the molar value. Active and inactive are the calls of the source. No cut-off for these calls is given here.

How the values were obtained:
Rattus norvegicus [1] = test: Percent inhibition of carrageenan 2% (0.1 mL intradermal) induced paw edema at the i.p. dose of 0.01 m mol/kg in fisher 344 rats; n=5; type: functional
In short: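 Right hind paw edema in Fischer 344 rats (150–200 g) induced by intradermal 0.1 mL 2% carrageenin in water. Rats killed 3.5 h after carrageenin; injected minus uninjected paw weight compared with water-treated controls and expressed as percent inhibition. Mean of two experiments, five animals per group; Student's t-test.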

[2] = Percent heme protein dependent lipid peroxidation at (1 mM) upon incubation for 10 min at 37 degree C. in pH 7.4 with arachidonic acid and H2O2; type: functional
In short: (§1)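 Heme 50 μM, arachidonic acid 0.4 mM, test compound and H2O2 0.5 mM incubated together for 10 min at 37 °C in KH2PO4–KOH buffer (50 mM, pH 7.4). Tested at 0.1 and 1 mM. At least triplicate; absorbance SD under 10% of mean.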

[3] = Superoxide radical scavenging activity at 1 mM upon incubation for 2 min at RT in pH 7.4 with PMS, NADH and NBT by nitroblue tetrazolium method
[4] = Percent heme protein dependent lipid peroxidation at (0.1 mM) upon incubation for 10 min at 37 degree C. in pH 7.4 with arachidonic acid and H2O2; type: functional; in short: as §1
[5] = Percent heme protein dependent lipid peroxidation (0.1 mM) upon incubation for 10 min at 37 degree C. in pH 7.4 with arachidonic acid and H2O2; no action; type: functional; in short: as §1
[6] = Superoxide radical scavenging activity at 1 mM upon incubation for 2 min at RT in pH 7.4 with PMS, NADH and NBT by nitroblue tetrazolium method; no action
[7] = biological target: T1, Seed linoleate 13S-lipoxygenase-1 (Glycine max, UniProt P08170); test: Inhibitory concentration against soybean lipoxygenase upon incubation with sodium linoleate (0.1 mM) at RT
T1 sequence (P08170 whole entry): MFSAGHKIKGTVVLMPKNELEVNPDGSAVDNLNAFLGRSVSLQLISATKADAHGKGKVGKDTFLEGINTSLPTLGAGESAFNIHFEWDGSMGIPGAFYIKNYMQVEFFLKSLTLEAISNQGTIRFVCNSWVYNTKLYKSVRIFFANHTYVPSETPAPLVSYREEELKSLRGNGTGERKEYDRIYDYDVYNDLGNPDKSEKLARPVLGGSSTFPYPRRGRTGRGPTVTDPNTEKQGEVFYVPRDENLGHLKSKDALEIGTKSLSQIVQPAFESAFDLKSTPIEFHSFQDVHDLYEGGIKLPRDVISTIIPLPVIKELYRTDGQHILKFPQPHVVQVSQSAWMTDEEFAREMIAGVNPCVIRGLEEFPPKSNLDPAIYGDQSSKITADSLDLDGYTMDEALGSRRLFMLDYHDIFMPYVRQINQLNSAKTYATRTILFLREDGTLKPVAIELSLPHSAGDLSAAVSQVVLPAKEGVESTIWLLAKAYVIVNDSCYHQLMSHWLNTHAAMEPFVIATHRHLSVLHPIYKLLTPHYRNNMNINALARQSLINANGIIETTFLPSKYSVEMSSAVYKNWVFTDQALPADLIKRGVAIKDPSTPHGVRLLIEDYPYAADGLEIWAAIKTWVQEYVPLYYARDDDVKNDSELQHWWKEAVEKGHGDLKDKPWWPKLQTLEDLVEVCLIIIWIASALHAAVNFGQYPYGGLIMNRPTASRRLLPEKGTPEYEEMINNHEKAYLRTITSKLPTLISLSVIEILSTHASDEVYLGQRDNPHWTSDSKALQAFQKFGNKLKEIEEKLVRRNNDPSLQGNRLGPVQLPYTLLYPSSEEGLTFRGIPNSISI
In short: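 Soybean lipoxygenase (0.2 mL enzyme solution, 1/3 ×10^4 w/v in saline) incubated at room temperature with test compounds in ethanol and sodium linoleate 0.1 mM as substrate. Conversion to 13-hydroperoxylinoleic acid followed at 234 nm and compared with NDGA as standard inhibitor. Run at least in triplicate; SD of absorbance under 10% of mean.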

[8] = Percent heme protein dependent lipid peroxidation (1 mM) upon incubation for 10 min at 37 degree C. in pH 7.4 with arachidonic acid and H2O2; no action; type: functional; in short: as §1
Rattus norvegicus [9] = test: Onset of arthritis measured as arthritic score at i.p. dose of 0.001 m mol/kg in rats injected intradermally with Freund's adjuvant after 6 days; type: functional
In short: (§2)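 Fischer 344 rats, five per group, given Freund's adjuvant (0.6 mg desiccated Mycobacterium butyricum in 0.1 mL liquid paraffin) intradermally at tail base. Compound given ip at 0.001 mmol/kg from day 0, every other day for 24 days; absolute controls got vehicle only. Score: one point per inflamed wrist/ankle plus one per involved phalangeal joint, max five per limb, every 2 days from day 14. Run in duplicate.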

Rattus norvegicus [10] = test: Onset of arthritis measured as arthritic score at i.p. dose of 0.001 m mol/kg in rats injected intradermally with Freund's adjuvant after 18 days; type: functional; in short: as §2
Rattus norvegicus [11] = test: Onset of arthritis measured as arthritic score at i.p. dose of 0.001 m mol/kg in rats injected intradermally with Freund's adjuvant after 0 days; type: functional; in short: as §2
Rattus norvegicus [12] = test: Onset of arthritis measured as arthritic score at i.p. dose of 0.001 m mol/kg in rats injected intradermally with Freund's adjuvant after 12 days; type: functional; in short: as §2
Rattus norvegicus [13] = test: Onset of arthritis measured as arthritic score at i.p. dose of 0.001 m mol/kg in rats injected intradermally with Freund's adjuvant after 8 days; type: functional; in short: as §2
Rattus norvegicus [14] = test: Onset of arthritis measured as arthritic score at i.p. dose of 0.001 m mol/kg in rats injected intradermally with Freund's adjuvant after 10 days; type: functional; in short: as §2
Rattus norvegicus [15] = test: Duration of paralysis in rats (injected i.p. with 10 mg/1 mL/g of zoxazolamine) at i.p. dose of 0.001 m mol/kg after 24 days; type: functional
In short: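 Fischer 344 rats, groups of five, given Freund's Adjuvant intradermally at tail base; compound ip 0.001 mmol/kg from day zero every other day for 24 days. On day 24, ≥12 h after last dose, zoxazolamine ip 10 mg/1 mL/g as aqueous Tween 80 suspension; paralysis duration timed. Run in duplicate.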

Rattus norvegicus [16] = test: Onset of arthritis measured as arthritic score at i.p. dose of 0.001 m mol/kg in rats injected intradermally with Freund's adjuvant after 2 days; type: functional; in short: as §2
[17] = biological target: Prostaglandin G/H synthase 1 (Homo sapiens) (UniProt P23219); conditions: at 1 mM
Sequence of Prostaglandin G/H synthase 1 (Homo sapiens) (P23219 whole entry): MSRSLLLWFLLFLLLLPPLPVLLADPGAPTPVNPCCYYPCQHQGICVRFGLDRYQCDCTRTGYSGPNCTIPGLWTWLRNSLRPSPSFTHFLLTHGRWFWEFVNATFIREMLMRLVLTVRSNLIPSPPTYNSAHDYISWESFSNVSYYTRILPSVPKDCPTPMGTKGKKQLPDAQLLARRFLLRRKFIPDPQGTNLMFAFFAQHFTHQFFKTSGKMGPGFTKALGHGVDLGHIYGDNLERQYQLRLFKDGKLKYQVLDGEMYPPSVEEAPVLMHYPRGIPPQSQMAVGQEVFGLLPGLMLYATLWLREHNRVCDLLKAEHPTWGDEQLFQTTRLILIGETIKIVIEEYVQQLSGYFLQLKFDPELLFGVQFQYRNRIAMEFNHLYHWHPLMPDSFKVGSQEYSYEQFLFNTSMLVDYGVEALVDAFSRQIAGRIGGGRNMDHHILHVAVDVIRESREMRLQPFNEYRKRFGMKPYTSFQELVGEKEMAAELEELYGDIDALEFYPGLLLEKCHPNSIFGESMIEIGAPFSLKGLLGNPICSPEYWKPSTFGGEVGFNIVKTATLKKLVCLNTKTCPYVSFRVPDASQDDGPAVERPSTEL

Rattus norvegicus [18] = test: Onset of arthritis measured as arthritic score at i.p. dose of 0.001 m mol/kg in rats injected intradermally with Freund's adjuvant after 14 days; type: functional; in short: as §2
Rattus norvegicus [19] = test: Onset of arthritis measured as arthritic score at i.p. dose of 0.001 m mol/kg in rats injected intradermally with Freund's adjuvant after 20 days; type: functional; in short: as §2
Rattus norvegicus [20] = test: Percent change in body weight of (FA) adjuvant induced rats at i.p. dose of 0.001 m mol/kg after 24 days; type: functional
Rattus norvegicus [21] = test: Onset of arthritis measured as arthritic score at i.p. dose of 0.001 m mol/kg in rats injected intradermally with Freund's adjuvant after 22 days; type: functional; in short: as §2
Rattus norvegicus [22] = test: Onset of arthritis measured as arthritic score at i.p. dose of 0.001 m mol/kg in rats injected intradermally with Freund's adjuvant after 16 days; type: functional; in short: as §2
Rattus norvegicus [23] = test: Onset of arthritis measured as arthritic score at i.p. dose of 0.001 m mol/kg in rats injected intradermally with Freund's adjuvant after 4 days; type: functional; in short: as §2
Rattus norvegicus [24] = test: Onset of arthritis measured as arthritic score at i.p. dose of 0.001 m mol/kg in rats injected intradermally with Freund's adjuvant after 24 days; type: functional; in short: as §2

SMILES	Inhibition (Rattus norvegicus [1]) [%]	Lipid peroxidation [2] [%]	Scavenging Activity [3] [%]	Lipid peroxidation [4]	Lipid peroxidation [5]	Scavenging Activity [6]	pIC50 [7]	also measured
O=c1ccc2ccccc2o1 [COUMARIN]	30.2	19.2	88.9	9.1%	–	–	–	–
NCCNCc1c(O)ccc2ccc(=O)oc12	56	22.1	–	–	No action	No action	< 3.00	–
CC(Cc1ccc(O)c(O)c1)C(C)Cc1ccc(O)c(O)c1 (configuration not stated)	–	26.1	–	inactive	–	inactive	–	–
CCCCCN(CCCCC)Cc1c(O)ccc2ccc(=O)oc12	46.2	13.7	–	–	No action	No action	4.89	–
O=c1ccc2ccc(O)c(CNCc3ccccc3)c2o1	47.5	35.6	–	19.5%	–	No action	4.36	–
CC(C)CNCc1c(O)ccc2ccc(=O)oc12	55.4	–	33.3	–	No action	–	4.33	Lipid peroxidation [8]: No action
CCCCCNCc1c(O)ccc2ccc(=O)oc12	52.7	5.7	–	8.6%	–	No action	4.23	–
NCCCNCc1c(O)ccc2ccc(=O)oc12	53.4	–	50	–	No action	–	< 3.00	Lipid peroxidation [8]: No action
O=c1ccc2ccc(O)c(CNCCc3ccccc3)c2o1	31.2	5.5	22.2	18.2%	–	–	4.39	–
COc1ccc2c(c1)c(CC(=O)O)c(C)n2C(=O)c1ccc(Cl)cc1 [INDOMETHACIN]	47	–	–	–	–	–	–	–
CN1COc2ccc3ccc(=O)oc3c2C1	53.6	–	–	–	No action	–	4.38	Lipid peroxidation [8]: No action
O=c1ccc2ccc(O)c(CN3CCCCC3)c2o1	47.4	7.6	–	–	No action	No action	4.43	–
CCNCc1c(O)ccc2ccc(=O)oc12	53.6	5.5	–	–	No action	No action	4.28	–
O=c1ccc2ccc(O)c(CN3CCOCC3)c2o1	75.7	19.9	58.3	19.5%	–	–	< 3.00	Arthritic score (Rattus norvegicus [9]): 0; Arthritic score (Rattus norvegicus [10]): 2.5; Arthritic score (Rattus norvegicus [11]): 0; Arthritic score (Rattus norvegicus [12]): 0; Arthritic score (Rattus norvegicus [13]): 0; Arthritic score (Rattus norvegicus [14]): 0; Paralysis (Rattus norvegicus [15]): 212 min; Arthritic score (Rattus norvegicus [16]): 0; inhibition [17]: 32%; Arthritic score (Rattus norvegicus [18]): 1.2; Arthritic score (Rattus norvegicus [19]): 3.25; Change of body weight (Rattus norvegicus [20]): 7%; Arthritic score (Rattus norvegicus [21]): 4.25; Arthritic score (Rattus norvegicus [22]): 1.25; Arthritic score (Rattus norvegicus [23]): 0; Arthritic score (Rattus norvegicus [24]): 3.5
O=C(O)/C=C/c1ccc(O)c(O)c1	–	5.5	86.1	–	inactive	–	–	–
O=c1ccc2ccc(O)c(CN3CCNCC3)c2o1	77.7	21.9	–	19.5%	–	No action	4.00	Arthritic score (Rattus norvegicus [9]): 0; Arthritic score (Rattus norvegicus [10]): 3.2; Arthritic score (Rattus norvegicus [11]): 0; Arthritic score (Rattus norvegicus [12]): 0; Arthritic score (Rattus norvegicus [13]): 0; Arthritic score (Rattus norvegicus [14]): 0; Paralysis (Rattus norvegicus [15]): 292 min; Arthritic score (Rattus norvegicus [16]): 0; inhibition [17]: 11%; Arthritic score (Rattus norvegicus [18]): 1.2; Arthritic score (Rattus norvegicus [19]): 3; Change of body weight (Rattus norvegicus [20]): 18.4%; Arthritic score (Rattus norvegicus [21]): 4.8; Arthritic score (Rattus norvegicus [22]): 0; Arthritic score (Rattus norvegicus [23]): 0; Arthritic score (Rattus norvegicus [24]): 5.8
